Calls of active or inactive are those of the source.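 Rule for the calls, unless noted: active = Her2 level under about 52% in both replicate screens, with viability over 70% of control (limit read from the data); inconclusive = Her2 under the limit in one screen only, or viability under 70%; inactive = Her2 level above the set limit.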

Here are results for 14 compounds from PubChem BioAssay.

The nature of test [1]: Her2 expression decrease, cell viability multiplex – SKBR3 breast tumor cells, AlphaScreen, ATP viability, primary screen (AID 461).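 For Her2 level: lower value means less Her2 protein in the cells.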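 For viability: percent of carrier control wells set as 100% viability.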 The note with it: SKBR3 Her2 protein level, 18-24 h, measured here: SKBR3 viability, ATP luminescence, at 10 µM. In general terms: Alpha assays give light when donor and acceptor beads are brought close together.
Test [2] has as its target Receptor tyrosine-protein kinase erbB-2 (Homo sapiens) (UniProt P04626). The description is as above. Conditions: 18-24 h, at 10 µM, stronger effect = lower value.
Test [3] in a line: reduced viability of SK-BR-3 breast cancer cells – cell-based, 24 h, human, pilot screen (AID 572;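 active = viability at or below 10% of carrier control in both of two separate runs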;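 note: compound exposure lasted between 18 and 24 h rather than exactly 24 h; 100% = carrier-treated control wells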). Conditions: SK-BR-3 viability, CellTiter-Glo luminescence, at 10 µM, stronger effect = lower value. In general terms: In ATP-based viability assays light output follows the ATP content of the culture.
Test [4] is described as follows: HUVEC growth inhibition – cell-based, human, primary screen (AID 575;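 active = viability at or below 30% in both replicate assays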;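 note: 100% = median of untreated cell wells with 0.1% DMSO on each plate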). Conditions: HUVEC proliferation, CellTiter-Glo luminescence, 72 h; at 10 µM; stronger effect = lower value. The method, boiled down: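 Material: primary human umbilical vein endothelial cells / Schedule: 72 h exposure, 37 °C, 5% CO2, 30 min RT equilibration / Signal: ATP-based CellTiter-Glo luminescent read / Read-out basis: percent of median DMSO-control luminescence / Control set: 32 DMSO-only cell-control wells (high), 32 MePR drug-control wells (low) per plate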

A short description of test [5]: H69AR cell proliferation blockers – human, duplicate replicates, primary screen (AID 580;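 active = viability at or under a set limit in both replicates, limit being median viability minus 3 SD, cut at about 48% in these data, passing the limit was not always enough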;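 note: 100% = mean luminescence of untreated wells and 0% = no signal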). The note with it: H69AR lung tumor cells viability, ATP luminescence, 72 h; at 10 µM; stronger effect = lower value.
Test [6] in a line: MRP1 drug-resistance reversers in H69AR cells – cell-based, doxorubicin co-treatment, pilot screen (AID 601;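 active = viability loss from added drug above about 55%, and viability with drug at most 40%, in both replicates, limit read from the data, passing the limit was not always enough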). The note with it: CellTiter-Glo, 72 h, at 10 µM; for differential viability (reversal): stronger effect = higher value.
The nature of test [7]: yeast transport mutant growth inhibition pilot in 384-well plates, post-Golgi transport modulator project (AID 636; in the data active = inhibition above about 31%). Conditions: absorbance 615 nm, about 18 h, stronger effect = higher value.
A short description of test [8]: growth suppression of yeast trafficking mutant, preliminary HTS, modulators of trafficking downstream of Golgi apparatus project, 1536-format plate, OD 615 nm (AID 637; in the data active = inhibition above about 30%). The note with it: yeast transport mutant growth, absorbance 615 nm, 18 h; stronger effect = higher value.
[9] abbreviates: H69AR cells + 2 uM doxorubicin, measured here: viability with 2 uM doxorubicin, stronger effect = lower value.
Setting [10] is: H69AR cells, compound alone cytotoxicity.

Receptor tyrosine-protein kinase erbB-2 (Homo sapiens), sequence (P04626 whole entry, looked up): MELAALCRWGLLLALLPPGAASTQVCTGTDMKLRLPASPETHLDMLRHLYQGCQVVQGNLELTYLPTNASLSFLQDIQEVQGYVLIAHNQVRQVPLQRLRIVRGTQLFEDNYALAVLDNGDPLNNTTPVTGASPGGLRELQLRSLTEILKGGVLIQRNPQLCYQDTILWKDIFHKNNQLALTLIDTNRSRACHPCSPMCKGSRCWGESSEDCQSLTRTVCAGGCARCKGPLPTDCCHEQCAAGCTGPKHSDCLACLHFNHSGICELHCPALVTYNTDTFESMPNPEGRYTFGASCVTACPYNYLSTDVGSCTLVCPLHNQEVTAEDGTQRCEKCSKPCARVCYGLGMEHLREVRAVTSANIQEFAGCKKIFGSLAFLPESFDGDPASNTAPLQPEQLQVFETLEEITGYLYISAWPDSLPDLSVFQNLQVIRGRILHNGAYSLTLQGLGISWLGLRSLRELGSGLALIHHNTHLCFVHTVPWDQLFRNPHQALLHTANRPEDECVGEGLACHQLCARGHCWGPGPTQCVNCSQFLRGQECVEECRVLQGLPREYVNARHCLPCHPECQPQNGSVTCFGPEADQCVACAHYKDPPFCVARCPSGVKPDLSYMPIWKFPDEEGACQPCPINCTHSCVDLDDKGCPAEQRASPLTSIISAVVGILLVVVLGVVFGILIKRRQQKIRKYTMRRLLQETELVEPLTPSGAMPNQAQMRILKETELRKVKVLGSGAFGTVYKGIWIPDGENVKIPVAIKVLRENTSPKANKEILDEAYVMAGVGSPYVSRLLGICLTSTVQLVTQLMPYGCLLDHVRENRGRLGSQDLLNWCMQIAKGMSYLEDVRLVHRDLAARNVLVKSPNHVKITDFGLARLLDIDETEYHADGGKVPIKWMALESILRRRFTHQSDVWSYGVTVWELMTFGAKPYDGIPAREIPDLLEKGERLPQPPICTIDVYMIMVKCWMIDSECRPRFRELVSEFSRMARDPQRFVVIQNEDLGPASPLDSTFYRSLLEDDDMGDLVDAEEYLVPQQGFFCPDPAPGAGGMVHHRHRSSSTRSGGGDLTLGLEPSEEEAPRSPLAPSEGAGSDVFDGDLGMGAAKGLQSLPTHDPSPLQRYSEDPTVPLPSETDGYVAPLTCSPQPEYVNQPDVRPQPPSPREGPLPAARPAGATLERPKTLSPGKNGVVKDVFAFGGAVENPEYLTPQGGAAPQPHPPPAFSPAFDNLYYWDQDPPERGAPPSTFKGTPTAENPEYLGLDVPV

With `COc1ccc(CNc2nc3nc(C)cc(C)n3n2)cc1OC`, the viability in test [1] was 104%; in test [3], 104% (inactive); in test [4] it was 111% (inactive); in test [5] it was 108% (inactive); in test [6] (setting [9]), 103%; in test [6] (setting [10]) it was 108%. In addition, the Her2 level in test [2] is 94.5% (inactive). Moreover, in test [6] (H69AR cells + 2 uM doxorubicin), the differential viability (reversal) is 5.1% (inactive). Moreover, the inhibition in test [7] is -1.71% (inactive); in test [8], 7.21% (inactive).
Consider `O=C(O)CCc1ccc(-c2cccs2)o1`, for which the viability is 94% in test [1]; 94% (inactive) in test [3]; 95.9% (inactive) in test [4]; 95.9% (inactive) in test [5]; 91.6% in test [6] (setting [9]); 95.9% in test [6] (setting [10]). For the same compound, the Her2 level in test [2] is 86% (inactive). Also, the differential viability (reversal) in test [6] (H69AR cells + 2 uM doxorubicin) is 4.25% (inactive). Further, the values for the inhibition in test [7] and in test [8] were -0.26% (inactive) and -5.67% (inactive), respectively.
For the compound `COc1cccc(-c2cc(C(=O)NCc3ccc(Cl)cc3)no2)c1`, the viability in test [1] is 84%; in test [3] it was 84% (inactive); in test [4], 97% (inactive); in test [5], 89.3% (inactive); in test [6] (setting [9]), 84.2%; in test [6] (setting [10]), 89.3%. In test [2], the Her2 level is 94% (inactive). Moreover, the differential viability (reversal) in test [6] (H69AR cells + 2 uM doxorubicin) was 5.11% (inactive). Also, the inhibition is -6.62% (inactive) in test [7] and 0.82% (inactive) in test [8].
Regarding `O=C1CC(C2CCCO2)C(=O)N1Cc1ccccc1` (stereo not given), the viability was 98% in test [1]; 98% (inactive) in test [3]; 90.2% (inactive) in test [4]; 103% (inactive) in test [5]; 99.4% in test [6] (setting [9]); 103% in test [6] (setting [10]). In test [2], the Her2 level was 94% (inactive). Further, the differential viability (reversal) in test [6] (H69AR cells + 2 uM doxorubicin) is 3.39% (inactive). Besides, the inhibition in test [7] was -6.08% (inactive); in test [8] it was -0.66% (inactive).
In the case of `CC(NCc1ccco1)C(=O)N1CCc2ccccc2C1` (stereo not given), the viability in test [1] was 108%; in test [3] it was 108% (inactive); in test [4], 109% (inactive); in test [5], 92.9% (inactive); in test [6] (setting [9]), 87.4%; in test [6] (setting [10]), 92.9%. In addition, the Her2 level in test [2] is 108% (inactive). Moreover, the differential viability (reversal) in test [6] (H69AR cells + 2 uM doxorubicin) is 5.48% (inactive). The results for the inhibition in test [7] and in test [8] were 1.92% (inactive) and -2.06% (inactive), respectively.
On to `COCCN1C(=O)C(=O)/C(=C(/O)c2ccc(OC(C)C)cc2)C1c1cccnc1` (stereo not given), for which the viability in test [1] is 94.5%; in test [3], 94.5% (inactive); in test [4], 89.7% (inactive); in test [5] it was 92.6% (inactive); in test [6] (setting [9]), 87.4%; in test [6] (setting [10]), 92.6%. Further, in test [2], the Her2 level is 86.5% (inactive). In test [6] (H69AR cells + 2 uM doxorubicin), the differential viability (reversal) is 5.24% (inactive). For the same compound, the inhibition in test [7] is -3.55% (inactive); in test [8] it was 3.33% (inactive).
For the compound `CCOc1ccccc1NC(=O)CCN1CCN(S(=O)(=O)c2ccc(Br)cc2)CC1`, the viability in test [1] was 119%; in test [3] it was 119% (inactive); in test [4], 100% (inactive); in test [5], 86.9% (inactive); in test [6] (setting [9]), 75.7%; in test [6] (setting [10]), 86.9%. Besides, the Her2 level in test [2] is 87.5% (inactive). In addition, the differential viability (reversal) in test [6] (H69AR cells + 2 uM doxorubicin) was 11.2% (inactive). For the same compound, the figures for the inhibition in test [7] and in test [8] were -6.8% (inactive) and 1.13% (inactive), respectively.
In the case of `COc1ccc(Cc2nc(-c3ccc(NC(=O)c4cccnc4)cc3)no2)cc1`, the viability is 109% in test [1]; 109% (inactive) in test [3]; 123% (inactive) in test [4]; 17.7% (active) in test [5]; 17.7% in test [6] (setting [9]); 17.7% in test [6] (setting [10]). Further, the Her2 level in test [2] was 84.5% (inactive). Moreover, in test [6] (H69AR cells + 2 uM doxorubicin), the differential viability (reversal) was -0.01% (inactive). Moreover, the inhibition is -7.7% (inactive) in test [7] and 7.94% (inactive) in test [8].
For `c1ccc(Cn2nnc3c(N4CCC5(CC4)OCCO5)ncnc32)cc1`, the viability was 105% in test [1]; 105% (inactive) in test [3]; 103% (inactive) in test [4]; 90.7% (inactive) in test [5]; 99.3% in test [6] (setting [9]); 90.7% in test [6] (setting [10]). Also, in test [2], the Her2 level was 92.5% (inactive). Moreover, the differential viability (reversal) in test [6] (H69AR cells + 2 uM doxorubicin) is -8.68% (inactive). Moreover, the inhibition was -1.05% (inactive) in test [7] and 4.03% (inactive) in test [8].
Turning to `N#Cc1nc(-c2ccco2)oc1NCCc1ccccc1`, the viability is 92.5% in test [1]; 92.5% (inactive) in test [3]; 90.6% (inactive) in test [4]; 97.4% (inactive) in test [5]; 82.6% in test [6] (setting [9]); 97.4% in test [6] (setting [10]). Also, the Her2 level in test [2] is 98.5% (inactive). The differential viability (reversal) in test [6] (H69AR cells + 2 uM doxorubicin) was 14.8% (inactive). The inhibition in test [7] is -5.58% (inactive); in test [8] it was -10.5% (inactive).
Take `O=C(Cn1cccc1)N1CCN(C(c2ccccc2)c2ccccc2)CC1`: the viability is 102% in test [1]; 102% (inactive) in test [3]; 108% (inactive) in test [4]; 91.4% (inactive) in test [5]; 95.9% in test [6] (setting [9]); 91.4% in test [6] (setting [10]). The Her2 level in test [2] was 87% (inactive). In addition, the differential viability (reversal) in test [6] (H69AR cells + 2 uM doxorubicin) was -4.55% (inactive). Besides, the inhibition in test [7] was -6.76% (inactive); in test [8] it was 4.33% (inactive).
With `CCc1ccc(NS(=O)(=O)c2cccs2)cc1`, the viability in test [1] was 97.5%; in test [3], 97.5% (inactive); in test [4] it was 101% (inactive); in test [5] it was 96% (inactive); in test [6] (setting [9]), 94%; in test [6] (setting [10]) it was 96%. Also, the Her2 level in test [2] was 102% (inactive). Moreover, the differential viability (reversal) in test [6] (H69AR cells + 2 uM doxorubicin) is 2% (inactive). In addition, the inhibition in test [7] was -2.24% (inactive); in test [8], 1.48% (inactive).
As for `CCc1nnc(NC(=O)C2CCCN2S(=O)(=O)c2ccc(C)cc2)s1` (stereo not given), the viability in test [1] was 91.5%; in test [3], 91.5% (inactive); in test [4], 117% (inactive); in test [5] it was 117% (inactive); in test [6] (setting [9]), 112%; in test [6] (setting [10]), 117%. In addition, the Her2 level in test [2] is 89.5% (inactive). Besides, the differential viability (reversal) in test [6] (H69AR cells + 2 uM doxorubicin) was 5.4% (inactive). Also, the inhibition in test [7] is -6.35% (inactive); in test [8] it was 6.07% (inactive).
With `CCN1CCN(S(=O)(=O)Cc2ccccc2)CC1`, the viability in test [1] is 116%; in test [3], 116% (inactive); in test [4], 105% (inactive); in test [5], 91.4% (inactive); in test [6] (setting [9]), 92.1%; in test [6] (setting [10]) it was 91.4%. The Her2 level in test [2] was 114% (inactive). Besides, the differential viability (reversal) in test [6] (H69AR cells + 2 uM doxorubicin) is -0.695% (inactive). Besides, the inhibition is 1.62% (inactive) in test [7] and 12.9% (inactive) in test [8].

A word on the viability: it is a read-out of living cells in per cent, often relative to untreated cells. As a reminder, the inhibition is the relative decrease from the control value, in per cent.
